From article PMC2233745 (The Journal of General Physiology, 2001)
Where a chain is given by its changes, count along the chain named. Read-outs that look alike come from different tables or passages of the source. Ends that are not written are not given here.

What was measured:
[1] = test system: PDE activity in GH4C1 cells; test: Effect of PDE inhibitors on forskolin-induced Ca2+ influx in GH4C1 cells; format: cell-based, rat; conditions: Δ61–90/C460W/E583M channels, 10 μM forskolin, 1 μM nimodipine
[2] = test system: PDE activity in HEK-293 cells; test: Effects of PDE inhibitors on forskolin-induced Ca2+ influx in HEK-293 cells; format: cell-based, human; conditions: C460W/E583M channels, 1 μM forskolin, IBMX 10 or 100 μM, RO-20-1724 10 μM
HEK-293 cells = test: Equilibration of PDE inhibitors across the plasma membrane; format: cell-based, human; conditions: data not shown
[3] = target: T1, WT rat olfactory CNG channel α subunit (Rattus norvegicus, UniProt Q00195); test: Excised inside-out patch recording, WT CNG channel; format: biochemical; conditions: for N (Hill coefficient): mean ± SD of three experiments
T1 sequence (Q00195 1-664): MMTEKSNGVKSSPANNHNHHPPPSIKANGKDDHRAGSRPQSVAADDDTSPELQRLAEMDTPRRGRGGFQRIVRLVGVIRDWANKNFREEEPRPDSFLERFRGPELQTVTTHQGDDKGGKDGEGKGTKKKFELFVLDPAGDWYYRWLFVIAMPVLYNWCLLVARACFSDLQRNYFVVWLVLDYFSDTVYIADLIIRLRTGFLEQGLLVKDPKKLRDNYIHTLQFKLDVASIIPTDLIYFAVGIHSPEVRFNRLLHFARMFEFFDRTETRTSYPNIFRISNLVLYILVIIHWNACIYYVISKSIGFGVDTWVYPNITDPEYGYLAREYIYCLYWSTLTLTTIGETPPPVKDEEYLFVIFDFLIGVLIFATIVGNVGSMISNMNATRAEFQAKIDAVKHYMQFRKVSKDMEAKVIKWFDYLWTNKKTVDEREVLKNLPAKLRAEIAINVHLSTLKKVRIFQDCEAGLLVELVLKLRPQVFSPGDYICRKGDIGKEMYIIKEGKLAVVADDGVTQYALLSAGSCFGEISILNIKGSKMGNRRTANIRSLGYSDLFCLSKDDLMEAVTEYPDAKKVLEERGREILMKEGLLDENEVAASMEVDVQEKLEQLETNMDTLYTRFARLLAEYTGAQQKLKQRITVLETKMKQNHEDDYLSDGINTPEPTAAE

[4] = target: T2, E583M rat olfactory CNG channel (Rattus norvegicus, UniProt Q00195, E583M); test: Excised inside-out patch recording, E583M CNG channel; format: biochemical; conditions: for N (Hill coefficient): mean ± SD of three experiments
T2 sequence (Q00195 1-664 E583M): T1 sequence (Q00195 1-664) with E583M

[5] = target: T3, C460W/E583M rat olfactory CNG channel (Rattus norvegicus, UniProt Q00195, C460W/E583M); test: Excised inside-out patch recording, C460W/E583M CNG channel; format: biochemical; conditions: for N (Hill coefficient): mean ± SD of three experiments
T3 sequence (Q00195 1-664 C460W/E583M): T1 sequence (Q00195 1-664) with C460W, E583M

[6] = target: T4, Δ61–90/C460W/E583M rat olfactory CNG channel (Rattus norvegicus, UniProt Q00195, C460W/DEL61-90/E583M); test: Excised inside-out patch recording, Δ61–90/C460W/E583M CNG channel; format: biochemical; conditions: Δ61-90/C460W/E583M channel, mean ± SD of three experiments; for EC50: read-out: K1/2 (concentration that gives half-maximal current)
T4 sequence (Q00195 with tags, fused parts or gaps DEL61-90/C460W/E583M): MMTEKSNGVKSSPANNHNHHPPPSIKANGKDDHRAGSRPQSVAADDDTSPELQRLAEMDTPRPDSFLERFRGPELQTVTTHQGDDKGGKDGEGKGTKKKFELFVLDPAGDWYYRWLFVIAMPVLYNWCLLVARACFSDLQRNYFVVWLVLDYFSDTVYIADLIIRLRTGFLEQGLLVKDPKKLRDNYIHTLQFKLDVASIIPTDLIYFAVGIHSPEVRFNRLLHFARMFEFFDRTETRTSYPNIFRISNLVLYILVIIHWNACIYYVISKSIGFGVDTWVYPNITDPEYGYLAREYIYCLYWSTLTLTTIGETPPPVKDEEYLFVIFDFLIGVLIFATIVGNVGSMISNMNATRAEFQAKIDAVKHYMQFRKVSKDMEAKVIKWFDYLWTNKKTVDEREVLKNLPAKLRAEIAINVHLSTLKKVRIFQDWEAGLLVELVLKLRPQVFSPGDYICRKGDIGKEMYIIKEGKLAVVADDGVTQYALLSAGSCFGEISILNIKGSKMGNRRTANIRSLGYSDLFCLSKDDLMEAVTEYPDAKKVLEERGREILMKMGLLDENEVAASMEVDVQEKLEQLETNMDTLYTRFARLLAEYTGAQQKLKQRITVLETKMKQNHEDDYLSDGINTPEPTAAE

[7] = test system: HEK-293 cells expressing CNG channels; test: Forskolin-induced Ca2+ influx through expressed CNG channels in HEK-293 cells; format: cell-based, human; conditions: for forskolin concentration at which delay and rate of Ca2+ influx saturate: 100 μM IBMX
Procedure, shortened: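 HEK-293 cells were infected with channel-encoding adenovirus (MOI 10) and detached at 24 h with PBS/0.03% EDTA. They were loaded at room temperature for 30–40 min with 4 μM fura-2/AM and 0.02% pluronic F-127, then resuspended in HEPES-buffered saline with 1 mM CaCl2, pH 7.4, and stirred in a cuvette. 100 μM IBMX was added at 0 s and forskolin at 180 s. ΔF/F0 was read at ex 380/em 510 nm; n = 4 batches.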

[8] = test system: GH4C1 cells expressing C460W/E583M channels; test: AC activator-induced Ca2+ influx in GH4C1 cells expressing C460W/E583M channels; format: cell-based, rat; conditions: after vehicle or 100 μM IBMX
Procedure, shortened: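 Rat GH4C1 cells kept in Ham's F-10 (15% horse serum, 2.5% FBS, pH 6.8, 37°C), adenovirus-infected (MOI 50), assayed within 12 h of harvest at 48 h post-infection. Loaded 70 min with 4 μM fura-2/AM at room temperature, then washed. Read in pH 7.4 saline (1 mM CaCl2) at ex 380/em 510 nm as ΔF/F0. Nimodipine 1 μM at time zero; IBMX/vehicle at 60 s; agonist afterwards.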

[9] = test system: HEK-293 and C6–2B glioma cells; conditions: ref Rich et al. 2000, cited from earlier work
[10] = test system: voltage-gated Ca2+ channels; test: Block of Ca2+ influx through voltage-gated Ca2+ channels in GH4C1 cells; format: cell-based, rat; conditions: 1 μM nimodipine, membrane depolarization in 24 mM external KCl, data not shown
[11] = read-out: K1/2 (concentration that gives half-maximal current), +50 mV, mean ± SD of three experiments
[12] = read-out: K1/2 (concentration that gives half-maximal current), −50 mV, mean ± SD of three experiments
[13] = read-out: K1/2, +50 mV, experiment shown in Fig. 2

## COCc1nc2c([nH]1)c(=O)n(C)c(=O)n2CC(C)C [8-methoxymethyl-IBMX]
[1]
  effect on PDE activity / forskolin-induced Ca2+ influx: significantly inhibited PDE activity

## CCOC(=O)c1cnc2c(cnn2CC)c1NN=C(C)C [Etazolate]
[2]
  effect on forskolin-induced Ca2+ influx: significantly increased the forskolin-induced Ca^2+ influx

## CCCCOc1cc(CC2CNC(=O)N2)ccc1OC (stereo not drawn) [RO-20-1724, 4-(3-butoxy-4-methoxybenzyl)-2-imidazolidinone]
[2]
  effect on forskolin-induced Ca2+ influx: significant forskolin-induced Ca^2+ influx was observed
HEK-293 cells
  time to complete equilibration across the plasma membrane: < 180 s
[1]
  effect on PDE activity / forskolin-induced Ca2+ influx: also inhibited PDE activity

## COc1ccc(C2CNC(=O)C2)cc1OC1CCCC1 (stereo not drawn) [Rolipram]
[2]
  effect on forskolin-induced Ca2+ influx: significantly increased the forskolin-induced Ca^2+ influx
HEK-293 cells
  time to complete equilibration across the plasma membrane: < 180 s
[1]
  effect on PDE activity / forskolin-induced Ca2+ influx: also inhibited PDE activity

## Nc1nc2c(ncn2[C@@H]2O[C@@H]3COP(=O)(O)O[C@H]3[C@H]2O)c(=O)[nH]1 [cGMP]
[3]; +50 mV
  N (Hill coefficient): 2.3 ± 0.1
[3]; [11]
  EC50: 1.6 ± 0.1 µM
[3]; [12]
  EC50: 1.3 ± 0.4 µM
[3]; −50 mV
  N (Hill coefficient): 2.5 ± 0.4
[4]; +50 mV
  N (Hill coefficient): 2.4 ± 0.2
[4]; [11]
  EC50: 28 ± 2 µM
[4]; [12]
  EC50: 32 ± 4 µM
[4]; [13]
  EC50: 25 µM
[4]; −50 mV
  N (Hill coefficient): 1.9 ± 0.2
[5]; +50 mV
  N (Hill coefficient): 2.8 ± 0.3
[5]; [11]
  EC50: 12 ± 2 µM
[5]; [12]
  EC50: 6.2 ± 1 µM
[5]; [13]
  EC50: 11 µM
[5]; −50 mV
  N (Hill coefficient): 2.7 ± 0.1
[6]; +50 mV
  EC50: 36 ± 4 µM
  N (Hill coefficient): 1.8 ± 0.2
[6]; −50 mV
  EC50: 16 ± 1 µM
  N (Hill coefficient): 2.6 ± 0.2

## C=C[C@@]1(C)CC(=O)[C@]2(O)[C@@]3(C)[C@@H](O)CCC(C)(C)[C@@H]3[C@H](O)[C@H](OC(C)=O)[C@@]2(C)O1 [forskolin]
[7]; HEK-293 cells expressing C460W/E583M channel
  forskolin concentration at which delay and rate of Ca2+ influx saturate: 5 µM
[7]; HEK-293 cells expressing E583M channel
  forskolin concentration at which delay and rate of Ca2+ influx saturate: 20 µM
[7]; HEK-293 cells expressing WT channel
  forskolin concentration at which delay and rate of Ca2+ influx saturate: > 50 µM
[7]; HEK-293 cells expressing Δ61–90/C460W/E583M channel
  forskolin concentration at which delay and rate of Ca2+ influx saturate: 20 µM
[8]; 10 μM forskolin
  cAMP accumulation and Ca2+ influx after addition: caused additional cAMP accumulation and Ca^2+ influx
[9]; local cAMP near the plasma membrane
  forskolin-induced increase in cAMP concentration measured using CNG channels: > 25 µM
[9]
  forskolin-induced increase in cAMP concentration averaged throughout the accessible cell volume: 1 to 2 µM

## COCCOC(=O)C1=C(C)NC(C)=C(C(=O)OC(C)C)C1c1cccc([N+](=O)[O-])c1 (stereo not drawn) [nimodipine]
[7]; 1 μM nimodipine, HEK-293 cells, data not shown
  effect on forskolin or pCPT-cGMP induced Ca2+ influx through CNG channels: did not alter
[10]
  block of Ca2+ influx through voltage-gated Ca2+ channels: sufficient to block Ca^2+ influx through voltage-gated Ca^2+ channels

## vasoactive intestinal peptide (HSDAVFTDNYTRLRKQMAVKKYLNSILN; ends and bridges not checked; UniProt P01282 125-152, looked up) [VIP]
[8]; 100 nM VIP
  cAMP accumulation and Ca2+ influx after addition: caused additional cAMP accumulation and Ca^2+ influx
